Measured values taken from paper PMC8209782 (Bioorganic & medicinal chemistry, 2020).

Key:
HNE = target: T1, HNE (Homo sapiens, UniProt P08246); assay: In vitro HNE enzyme assay with pNa substrate; assay type: biochemical
T1 sequence (P08246 30-267): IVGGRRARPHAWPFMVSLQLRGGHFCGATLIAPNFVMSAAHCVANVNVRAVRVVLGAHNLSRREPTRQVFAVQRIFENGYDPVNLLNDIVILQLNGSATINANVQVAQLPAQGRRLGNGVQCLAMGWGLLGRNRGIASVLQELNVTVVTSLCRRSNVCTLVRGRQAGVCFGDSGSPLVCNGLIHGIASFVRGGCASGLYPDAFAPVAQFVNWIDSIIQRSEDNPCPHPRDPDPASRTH

other kallikreins = assay: Protease panel assay; assay type: biochemical, human; conditions: up to 10 μM
Procedure, shortened: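 Human kallikreins in a 23-protease panel run by a contract lab, with enzyme conditions tabulated in the supplement. […] Fluorogenic AMC peptide substrates; fluorescence increase followed as a time course. The initial linear slope (signal/min) was used to derive IC50.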

SMILES: C/C=C1\NC(=O)[C@@H](NC(=O)[C@@H](NC(=O)[C@H](C)NC(=O)C/C(C)=C/Cl)[C@@H](C)CC)[C@@H](C)OC(=O)[C@H](C(C)C)NC(=O)[C@H](Cc2ccc(O)cc2)N(C)C(=O)[C@H](Cc2ccccc2)N2C(=O)[C@H](CC[C@H]2O)NC1=O [Tutuilamide A]
- fold less active than lyngbyastatin 7 against HNE (HNE): 1.5 fold
- effect on other kallikreins (selectivity profiling) (other kallikreins): without affecting
